# Experimental data gathered from unrelated publications.
# Protocols differ between the studies behind these lines.
# Target: Protein-tyrosine kinase 2-beta (PTK2B, Homo sapiens, UniProt Q14289)
SMILES,test,setting,quantity,value
Cc1nn(C)cc1-c1nc2c(N3CCN(Cc4ccc(Cl)cc4)CC3)c(Cl)cnc2[nH]1,"binding, competition with immobilised ligand",1 µM,remaining binding,100%
Nc1ncc(-c2nc(N3CCOCC3)nc(N3CCOCC3)n2)c(C(F)F)n1,"binding, competition with immobilised ligand",10 µM,remaining binding,70%
N#CC1(c2ccccn2)CCN(Cc2cc(C(=O)O)c(=O)n3ccccc23)CC1,"cell-free assay, competition with immobilised ligand",1 µM,remaining binding,100%
O=c1[nH]c2ccccc2n1C1CCN(Cc2ccc(-c3[nH]c4cc5ncnc5cc4nc3-c3ccccc3)cc2)CC1,enzyme activity,0.5 µM,remaining activity,105%
Cn1cc(-c2cccc(N3CCc4c(sc5c4CC(C)(C)C5)C3=O)c2CO)cc(Nc2ccncn2)c1=O,"enzyme activity, inhibitor",1 µM,inhibition,2%
COc1ncccc1-c1cnn2ccc(N3CCN(C(=O)OC(C)C)CC3)nc12,"binding, competition with immobilised ligand",1 µM,remaining binding,100%
Cn1cncc1[C@@](O)(COc1ccc(C#N)cc1-c1ccc(OC(F)(F)F)cc1)c1ccc(C#N)cc1,"cell-free assay, competition with immobilised ligand",1 µM,remaining binding,100%
Cn1cc(-c2cc(F)cc(N3CCn4c(cc5c4CCCC5)C3=O)c2CO)cc(Nc2ccc(N3CCN(C4COC4)CC3)cn2)c1=O,"enzyme activity, inhibitor",0.1 µM,inhibition,6%
